Assay results taken from ChEMBL document CHEMBL1129039 (J Med Chem, 1996).
One block for each compound: values may come before it. Activity calls are given as the source filed them. The rule behind the calls is not given here.

Tests used:
[1] = biological target: T1, B2 bradykinin receptor (Rattus norvegicus, UniProt P25023); test: In vitro Bradykinin receptor B2 antagonist activity by using rat uterus functional assay; assay type: tissue-based; conditions: read-out: pA2 (converted)
T1 sequence (P25023 whole entry): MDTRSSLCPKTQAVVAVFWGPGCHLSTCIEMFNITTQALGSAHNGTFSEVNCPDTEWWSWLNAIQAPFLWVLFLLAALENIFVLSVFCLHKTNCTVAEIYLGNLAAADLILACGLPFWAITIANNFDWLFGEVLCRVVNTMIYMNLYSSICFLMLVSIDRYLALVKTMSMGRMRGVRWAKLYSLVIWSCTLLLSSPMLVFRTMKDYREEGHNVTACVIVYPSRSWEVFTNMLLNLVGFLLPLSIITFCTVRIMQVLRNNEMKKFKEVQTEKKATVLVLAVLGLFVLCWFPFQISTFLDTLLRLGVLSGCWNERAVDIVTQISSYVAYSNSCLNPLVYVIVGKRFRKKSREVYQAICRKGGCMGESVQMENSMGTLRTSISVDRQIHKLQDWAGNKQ
Method in brief: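 Uterine horns from female Sprague-Dawley rats primed with stilbesterol (100 μg/kg) 18 h earlier. Tissue held at 1 g tension in De Jalon's solution, 31 °C, aerated. Potency by Arunlakshana-Schild analysis.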

[2] = biological target: T2, B2 bradykinin receptor (Homo sapiens, UniProt P30411); test: Binding affinity towards Bradykinin receptor B2 in human S34 clone cells; assay type: cell-based
T2 sequence (P30411 whole entry): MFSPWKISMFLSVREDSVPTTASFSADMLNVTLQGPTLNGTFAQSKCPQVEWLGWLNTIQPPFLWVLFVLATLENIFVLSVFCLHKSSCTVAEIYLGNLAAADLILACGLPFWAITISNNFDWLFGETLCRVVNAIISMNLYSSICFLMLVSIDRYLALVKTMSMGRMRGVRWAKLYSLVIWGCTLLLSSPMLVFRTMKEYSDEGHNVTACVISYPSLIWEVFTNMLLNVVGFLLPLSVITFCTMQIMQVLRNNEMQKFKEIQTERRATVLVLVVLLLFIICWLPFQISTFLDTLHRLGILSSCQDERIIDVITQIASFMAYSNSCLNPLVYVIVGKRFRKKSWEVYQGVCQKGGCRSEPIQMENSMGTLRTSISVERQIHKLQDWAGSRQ

[3] = In vitro stability was measured in human plasma tissue preparation; assay type: ADME
[4] = biological target: B1 bradykinin receptor (Oryctolagus cuniculus); test: In vitro Bradykinin receptor B1 antagonist activity in functional tissue within rabbit aorta
[5] = In vitro stability was measured in rat kidney tissue preparation; assay type: ADME
Method in brief: (§1)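 Lung or kidney cortical membranes made by differential centrifugation and stored at -20 °C. Dilutions in PBS: porcine kidney 1:10, rat kidney 1:100, porcine lung 1:1. Compound at 1 mM in PBS, 10 μL, incubated with 90 μL diluted membranes for various times. Quenched with ethanol, centrifuged.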

[6] = In vitro stability was measured in porcine kidney tissue preparation; assay type: ADME, Sus scrofa; conditions: pig; method in brief: as §1
[7] = In vitro stability was measured in porcine lung tissue preparation; assay type: ADME, Sus scrofa; conditions: pig; method in brief: as §1
[8] = Binding affinity towards bradykinin receptor using [3H]BK as radioligand in guinea pig ileum; assay type: tissue-based, Cavia porcellus
Method in brief: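 Ileal membranes from Duncan-Hartley guinea pigs, 0.2 mg/mL, room temperature in 25 mM TES pH 6.8 with 1,10-phenanthroline, DTT, captopril, bacitracin, thiorphan, 0.1% BSA. […] Filtered on PEI-pretreated GF/B, washed with cold Tris pH 7.5/NaCl/BSA, scintillation counted. Mean ± SD, n = 4.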

[9] = system: Oryctolagus cuniculus; test: Effective dose for bradykinin B2 activity after administration (0.03 ug/kg/min) in rabbit; assay type: functional
[10] = system: Oryctolagus cuniculus; test: Percent inhibition after intravenously administration compound at 60 min in rabbit; expressed as percent inhibition; assay type: functional
[11] = system: Oryctolagus cuniculus; test: Effective dose for bradykinin B1 activity after administration (1 ug/kg/min) in rabbit; assay type: functional
[12] = system: Rattus norvegicus; test: Percent inhibition after subcutaneously administration compound at 3H in rat; expressed as percent inhibition; assay type: functional
[13] = system: Oryctolagus cuniculus; test: Effective dose for bradykinin B1 activity after administration (10 ug/kg/min) in rabbit; assay type: functional
[14] = system: Oryctolagus cuniculus; test: Effective dose for bradykinin B2 activity after administration (0.01 ug/kg/min) in rabbit; assay type: functional
[15] = system: Oryctolagus cuniculus; test: Effective dose for bradykinin B2 activity after administration (0.1 ug/kg/min) in rabbit; assay type: functional
[16] = system: Oryctolagus cuniculus; test: Effective dose for bradykinin B1 activity after administration (3 ug/kg/min) in rabbit; assay type: functional
[17] = system: Oryctolagus cuniculus; test: Selectivity was determined as response after administration (0.1 ug/mg/kg) to that of preantagonist response in rabbit; B2 block only; assay type: functional, organism-based
[18] = organism: Rattus norvegicus; test: Percent recovery was evaluated in rat; assay type: functional, organism-based
Method in brief: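 Same rat uterus preparation. […] Its pD2 is compared with the initial control pD2. The difference against concurrent control gives percentage recovery of agonist response.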

- Kb [1]: 0.49 nM
- Ki [2]: 0.24 nM
- half-life [3]: > 6 h
- IC50 [4]: > 10000 nM
- half-life [5]: > 6 h
- half-life [6]: > 6 h
- half-life [7]: > 6 h
Compound: NC(N)=NCCCC(N)C(=O)NC(CCCN=C(N)N)C(=O)N1CCC[C@H]1C(=O)N1C[C@H](O)C[C@H]1C(=O)NCC(=O)N[C@@H](Cc1cccs1)C(=O)N[C@@H](CO)C(=O)N1Cc2ccccc2C[C@@H]1C(=O)N(CC(=O)NC(CCCN=C(N)N)C(=O)O)C1CCCCC1 (stereo in doubt) [listing 1 of 3 here]
- Log Ki [8]: -10.11

- Kb [1]: 0.316 nM
- half-life [3]: > 6 h
- half-life [5]: > 6 h
- half-life [6]: > 6 h
- half-life [7]: > 6 h
Compound: NC(N)=NCCC[C@@H](N)C(=O)N[C@@H](CCCN=C(N)N)C(=O)N1CCC[C@H]1C(=O)N1C[C@H](O)C[C@H]1C(=O)NCC(=O)N[C@@H](Cc1cccs1)C(=O)N[C@@H](CO)C(=O)N1Cc2ccccc2C[C@@H]1C(=O)N1[C@H](C(=O)N[C@@H](CCCN=C(N)N)C(=O)O)C[C@@H]2CCCC[C@@H]21 [ICATIBANT]

Compound: NC(N)=NCCCC(N)C(=O)NC(CCCN=C(N)N)C(=O)N1CCC[C@H]1C(=O)N1C[C@H](O)C[C@H]1C(=O)NCC(=O)N[C@@H](Cc1cccs1)C(=O)N[C@@H](CO)C(=O)N1Cc2ccccc2C[C@@H]1C(=O)N(CC(=O)NC(CCCN=C(N)N)C(=O)O)C1CCCCC1 (stereo in doubt) [listing 2 of 3 here]
- ED50 [9]: 0.051 µg/mg/kg
- Inhibition [10]: 100%
- ED50 [11]: 2.9 µg/mg/kg
- Inhibition [12]: 100%
- ED50 [13]: 2.9 µg/mg/kg
- ED50 [14]: 0.051 µg/mg/kg
- ED50 [15]: 0.051 µg/mg/kg
- ED50 [16]: 2.9 µg/mg/kg

Compound: NC(N)=NCCCC(N)C(=O)NC(CCCN=C(N)N)C(=O)N1CCC[C@H]1C(=O)N1C[C@H](O)C[C@H]1C(=O)NCC(=O)N[C@@H](Cc1cccs1)C(=O)N[C@@H](CO)C(=O)N1Cc2ccccc2C[C@@H]1C(=O)N(CC(=O)NC(CCCN=C(N)N)C(=O)O)C1CCCCC1 (stereo in doubt) [listing 3 of 3 here]
- Selectivity [17]: inactive
- Recovery [18]: 73%
